{"source": "ChEMBL document CHEMBL3124918", "about": "“Optimization of peptides that target human thymidylate synthase to inhibit ovarian cancer cell growth” (2014)", "key": {"[1]": {"assay": "Upregulation of thymidylate synthase total protein level in 13-fold cisplatin-resistant human C13 cells at 5 uM after 48 hrs by Western blotting analysis", "type": "functional, cell-based"}, "2008 [2]": {"system": "2008", "assay": "Upregulation of thymidylate synthase total protein level in human 2008 cells at 5 uM after 48 hrs by Western blotting analysis", "type": "functional, cell-based"}, "[3]": {"molecular_target": "Thymidylate synthase (Homo sapiens) (UniProt P04818)", "sequence (P04818 2-313 limits assumed)": "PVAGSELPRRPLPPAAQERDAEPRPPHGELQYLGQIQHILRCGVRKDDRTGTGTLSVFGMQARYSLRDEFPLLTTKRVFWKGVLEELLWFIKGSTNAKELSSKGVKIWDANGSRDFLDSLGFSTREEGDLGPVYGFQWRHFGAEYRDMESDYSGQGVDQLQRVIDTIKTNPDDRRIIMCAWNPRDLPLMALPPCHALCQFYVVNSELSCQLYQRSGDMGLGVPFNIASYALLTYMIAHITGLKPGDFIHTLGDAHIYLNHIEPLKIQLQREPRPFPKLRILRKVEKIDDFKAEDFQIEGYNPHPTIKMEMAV", "assay": "Inhibition of human thymidylate synthase using dUMP as substrate at 75 uM after 1 hr by UV-vis spectrophotometric analysis in presence of mTHF relative to control", "summary_of_the_method": "(§1)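 Purified hTS, concentration by UV-vis (ε280 = 89 000 M−1 cm−1), preincubated 1 h with peptide in phosphate buffer pH 6.9 at 25 °C. Reaction in 50 mM TES pH 7.4 with 25 mM MgCl2, 6.5 mM HCHO, 1 mM EDTA, 75 mM βME, 0.6 mM dUMP, 0.15 mM mTHF. A340 followed 3 min. I% versus enzyme-alone control, mean ± SEM, n = 3.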"}, "[4]": {"assay": "Cytotoxicity against 10-fold cisplatin-resistant human A2780C/P cells cell survival at 10 uM after 72 hrs by crystal violet staining-based spectrophotometric analysis relative to control", "conditions": "A2780cisR, read-out: Survival"}, "A2780": {"system": "A2780", "assay": "Cytotoxicity against human A2780 cells assessed as cell survival at 10 uM after 72 hrs by crystal violet staining-based spectrophotometric analysis relative to control", "conditions": "A2780, 72 h, read-out: Survival"}, "[5]": {"assay": "Cytotoxicity against 13-fold cisplatin-resistant human C13 cells cell survival at 10 uM after 72 hrs by crystal violet staining-based spectrophotometric analysis relative to control", "conditions": "C13, 72 h, read-out: Survival"}, "2008 [6]": {"system": "2008", "assay": "Cytotoxicity against human 2008 cells assessed as cell survival at 10 uM after 72 hrs by crystal violet staining-based spectrophotometric analysis relative to control", "conditions": "Homo sapiens, 2008, 72 h, read-out: Survival"}, "[7]": {"molecular_target": "Thymidylate synthase (Homo sapiens) (UniProt P04818)", "assay": "Inhibition of human thymidylate synthase using dUMP as substrate at 50 uM after 1 hr by UV-vis spectrophotometric analysis in presence of mTHF relative to control", "summary_of_the_method": "as §1"}}, "note": "The source made the active and inactive calls. The calls are words filed in the database; no cut-off is given here. Non-standard residues stand in square brackets, D forms with d. Residues, ends and D or L forms follow the SMILES beside them."}
{"molecule": "O=c1[nH]cc(F)c(=O)[nH]1", "values": [{"measurement": "Activity", "setting": "[1]", "value": "Active"}, {"measurement": "Activity", "setting": "2008 [2]", "value": "Active"}]}
{"molecule": "CC(C)C[C@H](N)C(=O)N[C@@H](CO)C(=O)N[C@@H](CS)C(=O)N[C@@H](CCC(N)=O)C(=O)O", "note": "(H-LSCQ-OH)", "values": [{"measurement": "inhibition", "setting": "[3]", "value": 59, "unit": "%"}]}
{"molecule": "CC(C)C[C@H](NC(=O)[C@@H](CCC(N)=O)NC(=O)[C@H](CS)NC(=O)[C@H](CO)NC(=O)[C@@H](N)CC(C)C)C(=O)N[C@@H](Cc1ccc(O)cc1)C(=O)N[C@@H](CCC(N)=O)C(=O)N[C@@H](CCCNC(=N)N)C(=O)O", "note": "(H-LSC[dQ]LYQR-OH)", "values": [{"measurement": "viability at 10 µM", "setting": "[4]", "value": 25, "unit": "%"}, {"measurement": "viability at 10 µM", "setting": "A2780", "value": "< 50", "unit": "%"}, {"measurement": "viability at 10 µM", "setting": "[5]", "value": 25, "unit": "%"}, {"measurement": "viability at 10 µM", "setting": "2008 [6]", "value": "< 50", "unit": "%"}]}
{"molecule": "H-CQLYQ-OH", "values": [{"measurement": "inhibition", "setting": "[3]", "value": 52, "unit": "%"}]}
{"molecule": "H-LSCQLYAR-OH", "values": [{"measurement": "inhibition", "setting": "[7]", "value": 60, "unit": "%"}]}
{"molecule": "H-LSCQLYQ-OH", "values": [{"measurement": "inhibition", "setting": "[3]", "value": 56, "unit": "%"}]}
{"molecule": "H-SCQLYQR-OH", "values": [{"measurement": "inhibition", "setting": "[7]", "value": 54, "unit": "%"}]}
